Measurements published in ChEMBL document CHEMBL1130244, “Boron-containing polyamines as DNA targeting agents for neutron capture therapy of brain tumors: synthesis and biological evaluation” (J Med Chem, 1997).

Key:
Nucleic Acid = experiment: Binding of compound to calf thymus DNA was determined by an ethidium bromide displacement assay; assay type: nucleic-acid assay, Bos taurus
[1] = Concentration required to produce a 50% reduction in the uptake of [3H]TdR, by F98 glioma cells; assay type: functional; settings: Rattus norvegicus, F98, 24 h
In short: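 F98 rat glioma cells, 10 000/well, grown overnight at 37 °C in DMEM with 10% FBS, then 24 h with polyamine at 1–100 μM (0.1–10 μg/mL boron); medium replaced with compound-free medium, pulsed with 0.1 μCi [3H]TdR per well for 18–24 h, then harvested and counted. Six replicates per concentration; IC50 from cpm as % of untreated controls.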

[2] = Actual boron concentration in media was determined by using direct current plasma atomic emission spectroscopy (DCP-AES) after 24 hr incubation
Rattus norvegicus = species: Rattus norvegicus; experiment: In vitro uptake of compound by F98 glioma cells was determined by measuring cellular boron content using direct current plasma atomic emission spectroscopy (DCP-AES) after 24 hr incubation

Row | IC50 (Nucleic Acid) | IC50 [1] | SMILES | Cmedia [2] | Concentration (Rattus norvegicus)
1 | 17 µM | > 100 µM | NCCCNCCCCNCCCN [SPERMINE] |  | 
2 | 175 µM | > 100 µM | NCCCCNCCCN [SPERMIDINE] |  | 
3 |  |  | N[C@@H](Cc1ccc(B(O)O)cc1)C(=O)O | 50 ug of B/ml | 81 µg of B g-1
4 |  | > 100 µM | CCNCCCNCCCCNCCCNCC [BIS(ETHYL)SPERMINE] |  | 
